Measurements taken from ChEMBL document CHEMBL1131008, “Substituted halogenated arylsulfonamides: a new class of sigma receptor binding tumor imaging agents” (J Med Chem, 1998).

Target: Sigma 2 receptor
Assay: Inhibition of [3H]-DTG binding to sigma-2 receptor of rat liver membranes with 1 uM dextrallorphan
Type: cell membranes, Membrane
In short: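 Rat liver membranes (150-200 µg protein) incubated with 5 nM [3H]DTG plus 1 µM dextrallorphan to mask sigma-1 sites, in 50 mM Tris-HCl pH 8.0, 120 min at 25 °C. […] Filtration assay. IC50 from curve fitting, converted to Ki via Cheng-Prusoff. Two or three experiments, each in duplicate.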

Structure (SMILES) | Ki [nM]
COc1ccc(S(=O)(=O)NCCN2CCCCC2)cc1I | 449
CN(CCN1CCCCCC1)S(=O)(=O)c1ccc(I)cc1 | 23.5
COc1ccc(S(=O)(=O)N(C)CCN2CCCCCC2)cc1I | 337
O=S(=O)(NCCN1CCCC1)c1ccc(I)cc1 | 1000
O=S(=O)(NCCN1CCCCCC1)c1ccc(Br)cc1 | 198
O=S(=O)(NCCN1CCCCCC1)c1ccc(I)cc1 | 189
CCN(CC)CCNS(=O)(=O)c1ccc(I)cc1 | 2390
O=S(=O)(NCCN1CCCCC1)c1ccc(I)cc1 | 206
O=S(=O)(NCCN1CCCCC1)c1ccc(Br)cc1 | 459
CN(CCN1CCCCCC1)S(=O)(=O)c1ccc(Br)cc1 | 44.4
CCN(CC)CCNS(=O)(=O)c1ccc(Br)cc1 | 2830
O=S(=O)(NCCN1CCCC1)c1ccc(Br)cc1 | 1490
